# Measured values from ChEMBL document CHEMBL4689842, “EUbOPEN Chemogenomics Library wave 1” (2021).
# Tested on: Fibroblast
# Assay: Multiplex assay against human fibroblast
# Assay type: toxicity, cell-based
# Method in brief: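 Live cells were stained at seeding with Hoechst33342, BioTracker Green Microtubule Cytoskeleton Dye, MitoTracker Red and Annexin V Alexa Fluor 680, then imaged on a CQ1 microscope at 37°C and 5% CO2 after compound addition. CellPathfinder machine-learning gating split cells into Hoechst high-intensity objects or normal cells. Normal cells were split into healthy, pyknosed or fragmented nuclei, and pyknosed cells into mitotic or apoptotic. Tubulin, mitochondrial-mass and membrane-permeability phenotypes are per cents of healthy-nucleus cells.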
# [1] = 12 h, 1 µM, compound concentration 1 uM, replicate 1
# [2] = 12 h, 1 µM, compound concentration 1 uM, replicate 2
# [3] = 12 h, 10 µM, compound concentration 10 uM, replicate 1
# [4] = 12 h, 10 µM, compound concentration 10 uM, replicate 2
# [5] = 24 h, 1 µM, compound concentration 1 uM, replicate 1
# [6] = 24 h, 1 µM, compound concentration 1 uM, replicate 2
# [7] = 24 h, 10 µM, compound concentration 10 uM, replicate 1
# [8] = 24 h, 10 µM, compound concentration 10 uM, replicate 2
# [9] = 48 h, 1 µM, compound concentration 1 uM, replicate 1
# [10] = 48 h, 1 µM, compound concentration 1 uM, replicate 2
# [11] = 48 h, 10 µM, compound concentration 10 uM, replicate 1
# [12] = 48 h, 10 µM, compound concentration 10 uM, replicate 2
compound,measurement,setting,value
Cc1nc(-c2cn3c(n2)-c2ccc(-c4cnn(C(C)(C)C(N)=O)c4)cc2OCC3)n(C(C)C)n1 [TASELISIB],Population Apoptotic (%),[1],85%
same,Population Fragmented Nuclei (%),[1],29%
same,Population Healthy Nuclei (%),[1],53%
same,Population Hoechst High Intensity Objects (%),[1],12%
same,Population Membrane Permeable-Phenotype (%),[1],7%
same,Population Mitochondria Different-Phenotype (%),[1],6%
same,Population Mitotic Cells (%),[1],14%
same,Population Normal (%),[1],87%
same,Population Pyknosed Nuclei (%),[1],17%
same,Population Tubulin-Different-Phenotype (%),[1],16%
same,Total Cell Count,[1],221
same,Population Apoptotic (%),[2],100%
same,Population Fragmented Nuclei (%),[2],61%
same,Population Healthy Nuclei (%),[2],33%
same,Population Hoechst High Intensity Objects (%),[2],30%
same,Population Membrane Permeable-Phenotype (%),[2],15%
same,Population Mitochondria Different-Phenotype (%),[2],10%
same,Population Mitotic Cells (%),[2],0%
same,Population Normal (%),[2],69%
same,Population Pyknosed Nuclei (%),[2],5%
same,Population Tubulin-Different-Phenotype (%),[2],60%
same,Total Cell Count,[2],86
same,Population Apoptotic (%),[3],71%
same,Population Fragmented Nuclei (%),[3],25%
same,Population Healthy Nuclei (%),[3],65%
same,Population Hoechst High Intensity Objects (%),[3],11%
same,Population Membrane Permeable-Phenotype (%),[3],7%
same,Population Mitochondria Different-Phenotype (%),[3],2%
same,Population Mitotic Cells (%),[3],28%
same,Population Normal (%),[3],88%
same,Total Cell Count,[3],188
same,Population Apoptotic (%),[4],33%
same,Population Fragmented Nuclei (%),[4],47%
same,Population Healthy Nuclei (%),[4],43%
same,Population Hoechst High Intensity Objects (%),[4],30%
same,Population Membrane Permeable-Phenotype (%),[4],13%
same,Population Mitochondria Different-Phenotype (%),[4],13%
same,Population Mitotic Cells (%),[4],66%
same,Population Normal (%),[4],69%
same,Population Pyknosed Nuclei (%),[4],8%
same,Population Tubulin-Different-Phenotype (%),[4],0%
same,Total Cell Count,[4],99
same,Population Apoptotic (%),[5],78%
same,Population Fragmented Nuclei (%),[5],32%
same,Population Healthy Nuclei (%),[5],51%
same,Population Hoechst High Intensity Objects (%),[5],14%
same,Population Membrane Permeable-Phenotype (%),[5],5%
same,Population Mitochondria Different-Phenotype (%),[5],7%
same,Population Mitotic Cells (%),[5],21%
same,Population Normal (%),[5],85%
same,Population Pyknosed Nuclei (%),[5],16%
same,Population Tubulin-Different-Phenotype (%),[5],18%
same,Total Cell Count,[5],238
same,Population Apoptotic (%),[6],60%
same,Population Fragmented Nuclei (%),[6],62%
same,Population Healthy Nuclei (%),[6],30%
same,Population Hoechst High Intensity Objects (%),[6],27%
same,Population Membrane Permeable-Phenotype (%),[6],14%
same,Population Mitochondria Different-Phenotype (%),[6],0%
same,Population Mitotic Cells (%),[6],40%
same,Population Normal (%),[6],72%
same,Population Pyknosed Nuclei (%),[6],7%
same,Population Tubulin-Different-Phenotype (%),[6],47%
same,Total Cell Count,[6],97
same,Population Apoptotic (%),[7],73%
same,Population Fragmented Nuclei (%),[7],23%
same,Population Healthy Nuclei (%),[7],67%
same,Population Hoechst High Intensity Objects (%),[7],13%
same,Population Membrane Permeable-Phenotype (%),[7],6%
same,Population Mitochondria Different-Phenotype (%),[7],2%
same,Population Mitotic Cells (%),[7],26%
same,Population Normal (%),[7],86%
same,Population Tubulin-Different-Phenotype (%),[7],1%
same,Total Cell Count,[7],188
same,Population Apoptotic (%),[8],42%
same,Population Fragmented Nuclei (%),[8],38%
same,Population Healthy Nuclei (%),[8],51%
same,Population Hoechst High Intensity Objects (%),[8],22%
same,Population Membrane Permeable-Phenotype (%),[8],10%
same,Population Mitochondria Different-Phenotype (%),[8],15%
same,Population Mitotic Cells (%),[8],57%
same,Population Normal (%),[8],77%
same,Population Pyknosed Nuclei (%),[8],9%
same,Population Tubulin-Different-Phenotype (%),[8],5%
same,Total Cell Count,[8],99
Cc1c(-c2ccc(O)cc2)n(Cc2ccc(OCCN3CCCCCC3)cc2)c2ccc(O)cc12 [BAZEDOXIFENE],Population Apoptotic (%),[1],69%
same,Population Fragmented Nuclei (%),[1],27%
same,Population Healthy Nuclei (%),[1],33%
same,Population Hoechst High Intensity Objects (%),[1],13%
same,Population Membrane Permeable-Phenotype (%),[1],16%
same,Population Mitochondria Different-Phenotype (%),[1],19%
same,Population Mitotic Cells (%),[1],30%
same,Population Normal (%),[1],86%
same,Population Pyknosed Nuclei (%),[1],39%
same,Population Tubulin-Different-Phenotype (%),[1],58%
same,Total Cell Count,[1],106
same,Population Apoptotic (%),[2],0%
same,Population Fragmented Nuclei (%),[2],13%
same,Population Healthy Nuclei (%),[2],81%
same,Population Hoechst High Intensity Objects (%),[2],10%
same,Population Membrane Permeable-Phenotype (%),[2],5%
same,Population Mitochondria Different-Phenotype (%),[2],20%
same,Population Mitotic Cells (%),[2],100%
same,Population Normal (%),[2],89%
same,Population Pyknosed Nuclei (%),[2],4%
same,Population Tubulin-Different-Phenotype (%),[2],17%
same,Total Cell Count,[2],48
same,Population Apoptotic (%),[3],72%
same,Population Fragmented Nuclei (%),[3],27%
same,Population Healthy Nuclei (%),[3],36%
same,Population Hoechst High Intensity Objects (%),[3],26%
same,Population Membrane Permeable-Phenotype (%),[3],12%
same,Population Mitochondria Different-Phenotype (%),[3],35%
same,Population Mitotic Cells (%),[3],27%
same,Population Normal (%),[3],73%
same,Population Pyknosed Nuclei (%),[3],36%
same,Population Tubulin-Different-Phenotype (%),[3],85%
same,Total Cell Count,[3],149
same,Population Apoptotic (%),[4],60%
same,Population Fragmented Nuclei (%),[4],7%
same,Population Healthy Nuclei (%),[4],56%
same,Population Hoechst High Intensity Objects (%),[4],2%
same,Population Membrane Permeable-Phenotype (%),[4],26%
same,Population Mitochondria Different-Phenotype (%),[4],100%
same,Population Mitotic Cells (%),[4],40%
same,Population Normal (%),[4],97%
same,Population Tubulin-Different-Phenotype (%),[4],100%
same,Total Cell Count,[4],42
same,Population Apoptotic (%),[5],80%
same,Population Fragmented Nuclei (%),[5],27%
same,Population Healthy Nuclei (%),[5],49%
same,Population Hoechst High Intensity Objects (%),[5],14%
same,Population Membrane Permeable-Phenotype (%),[5],22%
same,Population Mitochondria Different-Phenotype (%),[5],8%
same,Population Mitotic Cells (%),[5],19%
same,Population Normal (%),[5],85%
same,Population Pyknosed Nuclei (%),[5],23%
same,Population Tubulin-Different-Phenotype (%),[5],46%
same,Total Cell Count,[5],106
same,Population Apoptotic (%),[6],11%
same,Population Fragmented Nuclei (%),[6],8%
same,Population Healthy Nuclei (%),[6],75%
same,Population Hoechst High Intensity Objects (%),[6],3%
same,Population Membrane Permeable-Phenotype (%),[6],2%
same,Population Mitochondria Different-Phenotype (%),[6],6%
same,Population Mitotic Cells (%),[6],88%
same,Population Normal (%),[6],96%
same,Population Pyknosed Nuclei (%),[6],15%
same,Population Tubulin-Different-Phenotype (%),[6],15%
same,Total Cell Count,[6],60
same,Population Apoptotic (%),[7],62%
same,Population Fragmented Nuclei (%),[7],20%
same,Population Healthy Nuclei (%),[7],37%
same,Population Hoechst High Intensity Objects (%),[7],23%
same,Population Membrane Permeable-Phenotype (%),[7],12%
same,Population Mitochondria Different-Phenotype (%),[7],71%
same,Population Mitotic Cells (%),[7],37%
same,Population Normal (%),[7],76%
same,Population Pyknosed Nuclei (%),[7],41%
same,Population Tubulin-Different-Phenotype (%),[7],84%
same,Total Cell Count,[7],134
same,Population Apoptotic (%),[8],68%
same,Population Fragmented Nuclei (%),[8],22%
same,Population Healthy Nuclei (%),[8],30%
same,Population Hoechst High Intensity Objects (%),[8],20%
same,Population Membrane Permeable-Phenotype (%),[8],75%
same,Population Mitochondria Different-Phenotype (%),[8],100%
same,Population Mitotic Cells (%),[8],31%
same,Population Normal (%),[8],80%
same,Population Pyknosed Nuclei (%),[8],47%
same,Population Tubulin-Different-Phenotype (%),[8],100%
same,Total Cell Count,[8],50
same,Population Apoptotic (%),[9],50%
same,Population Fragmented Nuclei (%),[9],42%
same,Population Healthy Nuclei (%),[9],51%
same,Population Hoechst High Intensity Objects (%),[9],14%
same,Population Membrane Permeable-Phenotype (%),[9],26%
same,Population Mitochondria Different-Phenotype (%),[9],4%
same,Population Mitotic Cells (%),[9],50%
same,Population Normal (%),[9],85%
same,Population Pyknosed Nuclei (%),[9],6%
same,Population Tubulin-Different-Phenotype (%),[9],44%
same,Total Cell Count,[9],115
same,Population Apoptotic (%),[10],75%
same,Population Fragmented Nuclei (%),[10],27%
same,Population Healthy Nuclei (%),[10],68%
same,Population Hoechst High Intensity Objects (%),[10],16%
same,Population Membrane Permeable-Phenotype (%),[10],15%
same,Population Mitochondria Different-Phenotype (%),[10],1%
same,Population Mitotic Cells (%),[10],25%
same,Population Normal (%),[10],83%
same,Population Pyknosed Nuclei (%),[10],3%
same,Population Tubulin-Different-Phenotype (%),[10],46%
same,Total Cell Count,[10],123
same,Population Apoptotic (%),[11],85%
same,Population Fragmented Nuclei (%),[11],39%
same,Population Healthy Nuclei (%),[11],29%
same,Population Hoechst High Intensity Objects (%),[11],18%
same,Population Membrane Permeable-Phenotype (%),[11],33%
same,Population Mitochondria Different-Phenotype (%),[11],55%
same,Population Mitotic Cells (%),[11],14%
same,Population Normal (%),[11],81%
same,Population Pyknosed Nuclei (%),[11],30%
same,Population Tubulin-Different-Phenotype (%),[11],81%
same,Total Cell Count,[11],112
same,Population Apoptotic (%),[12],83%
same,Population Fragmented Nuclei (%),[12],42%
same,Population Healthy Nuclei (%),[12],37%
same,Population Hoechst High Intensity Objects (%),[12],35%
same,Population Membrane Permeable-Phenotype (%),[12],21%
same,Population Mitochondria Different-Phenotype (%),[12],47%
same,Population Mitotic Cells (%),[12],16%
same,Population Normal (%),[12],64%
same,Population Pyknosed Nuclei (%),[12],19%
same,Population Tubulin-Different-Phenotype (%),[12],65%
same,Total Cell Count,[12],95
